Publication PMC5616206 (Toxicology Reports, 2016)
Entries after “also recorded” stand apart in the source; their conditions may differ. Like-named read-outs stand apart in the source and are kept apart here.

Key:
[1] = Toxicokinetics of S9229 in the 28-day rat study; type: in vivo, Sprague-Dawley rats; conditions: for Cmax Ratio / AUC0-24hr Ratio: vs 10 mg/kg dose; for AUC(0-t) / Cmax / Tmax / half-life: rat, plasma, po; for AUC(0-t): AUC0-24hr
[2] = In vitro metabolism by rat liver microsomes; type: in vitro ADME, Sprague-Dawley rat; conditions: S9229 incubation, relative to S9229 at time = 0
[3] = system: Male and Female Hsd:ICR (CD-1) mice, bone marrow PCEs; assay: In vivo micronucleus assay in mice, S9229
In short: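 Hsd:ICR (CD-1) mice were gavaged once with the test compound suspended in 1% methylcellulose (20 mL/kg) in both the range-finding and definitive phases. The definitive phase used 0, 500, 624, 1352 and 2000 mg/kg bw, 5/sex/group, with bone marrow sampled at 24 h. Additional vehicle, 1352 and 2000 groups were sampled at 48 h. Femoral marrow smears were stained with acridine orange and scored for mnPCEs and PCE/TE ratio. Cyclophosphamide 50 mg/kg was the positive control.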

[4] = In vivo metabolism of S9229 in rats; set-up: species or system Sprague-Dawley rats; conditions: rat plasma, 1 h time point, 100 mg/kg bw oral
[5] = system: Primary human lymphocytes; conditions: for dose with substantial toxicity (at least 50% reduction in mitotic index): preliminary toxicity test
[6] = female, Sprague-Dawley (Crl:CD(SD)), 10 mg/kg, Day 1, 10 mg/kg bw, F
[7] = female, Sprague-Dawley (Crl:CD(SD)), 30 mg/kg, Day 1, 30 mg/kg bw, F
[8] = female, Sprague-Dawley (Crl:CD(SD)), 100 mg/kg, Day 1, 100 mg/kg bw, F
[9] = female, Sprague-Dawley (Crl:CD(SD)), 100 mg/kg, Day 28, 100 mg/kg bw, F
[10] = female, Sprague-Dawley [Crl:CD(SD)], 10 mg/kg, Day 28, 10 mg/kg bw, F
[11] = female, Sprague-Dawley [Crl:CD(SD)], 30 mg/kg, Day 28, 30 mg/kg bw, F
[12] = male, Sprague-Dawley (Crl:CD(SD)), 10 mg/kg, Day 1, 10 mg/kg bw, M
[13] = male, Sprague-Dawley (Crl:CD(SD)), 10 mg/kg, Day 28, 10 mg/kg bw, M
[14] = male, Sprague-Dawley (Crl:CD(SD)), 30 mg/kg, Day 1, 30 mg/kg bw, M
[15] = male, Sprague-Dawley (Crl:CD(SD)), 100 mg/kg, Day 1, 100 mg/kg bw, M
[16] = male, Sprague-Dawley (Crl:CD(SD)), 100 mg/kg, Day 28, 100 mg/kg bw, M
[17] = male, Sprague-Dawley [Crl:CD(SD)], 30 mg/kg, Day 28, 30 mg/kg bw, M

COC[C@@H](CC(C)C)NC(=O)c1ccc(C)c(C)c1 [S9229, (R)-N-(1-methoxy-4-methylpentan-2-yl)-3,4-dimethylbenzamide]
Cmax Ratio ([1]; Day 1, 30 mg/kg bw, M): 7.06
AUC0-24hr Ratio ([1]; Day 1, 100 mg/kg bw, F): 23.4
Cmax Ratio ([1]; Day 1, 100 mg/kg bw, F): 22.8
AUC0-24hr Ratio ([1]; Day 1, 100 mg/kg bw, M): 48.3
Cmax Ratio ([1]; Day 1, 100 mg/kg bw, M): 61.8
AUC0-24hr Ratio ([1]; Day 28, 10 mg/kg bw, F): 1
Cmax Ratio ([1]; Day 28, 10 mg/kg bw, F): 1
AUC0-24hr Ratio ([1]; Day 28, 10 mg/kg bw, M): 1
Cmax Ratio ([1]; Day 28, 10 mg/kg bw, M): 1
AUC0-24hr Ratio ([1]; Day 28, 30 mg/kg bw, F): 6.90
Cmax Ratio ([1]; Day 28, 30 mg/kg bw, F): 4.85
AUC0-24hr Ratio ([1]; Day 28, 30 mg/kg bw, M): 10.4
Cmax Ratio ([1]; Day 28, 30 mg/kg bw, M): 5.67
AUC0-24hr Ratio ([1]; Day 28, 100 mg/kg bw, F): 68.6
Cmax Ratio ([1]; Day 28, 100 mg/kg bw, F): 57.2
AUC0-24hr Ratio ([1]; Day 28, 100 mg/kg bw, M): 71.1
Cmax Ratio ([1]; Day 28, 100 mg/kg bw, M): 33.6
AUC(0-t) [1, 6]: 11.4 ± 11.1 ng·h/mL
Cmax [1, 6]: 15.6 ± 17 ng/mL
Tmax [1, 6]: 0.5 h
AUC(0-t) [1, 7]: 12.6 ± 2.8 ng·h/mL
Cmax [1, 7]: 8.6 ± 2.6 ng/mL
Tmax [1, 7]: 0.5 h
Tmax ([1]; female, Sprague-Dawley (Crl:CD(SD)), 30 mg/kg, Day 28, 30 mg/kg bw, F): 1 h
half-life ([1]; female, Sprague-Dawley (Crl:CD(SD)), 30 mg/kg, t1/2, Day 1, 30 mg/kg bw, F): 0.95 ± 0.48 h
half-life ([1]; female, Sprague-Dawley (Crl:CD(SD)), 30 mg/kg, t1/2, Day 28, 30 mg/kg bw, F): 2.16 ± 1.3 h
AUC(0-t) [1, 8]: 267 ± 174 ng·h/mL
AUC(0-t) [1, 9]: 144 ± 45.1 ng·h/mL
Cmax [1, 8]: 356 ± 256 ng/mL
Cmax [1, 9]: 74.4 ± 31.7 ng/mL
Tmax [1, 8]: 0.5 h
Tmax [1, 9]: 1 h
half-life ([1]; female, Sprague-Dawley (Crl:CD(SD)), 100 mg/kg, t1/2, Day 1, 100 mg/kg bw, F): 0.97 ± 0.36 h
half-life ([1]; female, Sprague-Dawley (Crl:CD(SD)), 100 mg/kg, t1/2, Day 28, 100 mg/kg bw, F): 0.98 ± 0.1 h
AUC(0-t) [1, 10]: 2.1 ± 1.9 ng·h/mL
Cmax [1, 10]: 1.3 ± 1.3 ng/mL
Tmax [1, 10]: 1 h
AUC(0-t) [1, 11]: 14.5 ± 4.3 ng·h/mL
Cmax [1, 11]: 6.3 ± 3.2 ng/mL
AUC(0-t) [1, 12]: 3.9 ± 0.8 ng·h/mL
AUC(0-t) [1, 13]: 1.5 ± 0.6 ng·h/mL
Cmax [1, 12]: 3.2 ± 1.3 ng/mL
Cmax [1, 13]: 1.2 ± 0.3 ng/mL
Tmax [1, 12]: 0.5 h
Tmax [1, 13]: 1.67 h
half-life ([1]; male, Sprague-Dawley (Crl:CD(SD)), 10 mg/kg, t1/2, Day 1, 10 mg/kg bw, M): 0.9 ± 0.23 h
AUC(0-t) [1, 14]: 25.8 ± 4.3 ng·h/mL
Cmax [1, 14]: 22.6 ± 10.5 ng/mL
Tmax [1, 14]: 0.5 h
half-life ([1]; male, Sprague-Dawley (Crl:CD(SD)), 30 mg/kg, t1/2, Day 1, 30 mg/kg bw, M): 1.16 ± 0.46 h
AUC(0-t) [1, 15]: 188 ± 78.8 ng·h/mL
AUC(0-t) [1, 16]: 107 ± 41.6 ng·h/mL
Cmax [1, 15]: 198 ± 98.5 ng/mL
Cmax [1, 16]: 40.3 ± 20.5 ng/mL
Tmax [1, 15]: 0.5 h
Tmax [1, 16]: 1 h
half-life ([1]; male, Sprague-Dawley (Crl:CD(SD)), 100 mg/kg, t1/2, Day 1, 100 mg/kg bw, M): 1.04 ± 0.04 h
half-life ([1]; male, Sprague-Dawley (Crl:CD(SD)), 100 mg/kg, t1/2, Day 28, 100 mg/kg bw, M): 1.39 ± 0.28 h
AUC(0-t) [1, 17]: 15.6 ± 2.7 ng·h/mL
Cmax [1, 17]: 6.8 ± 2.3 ng/mL
Tmax [1, 17]: 1 h
half-life ([1]; male, Sprague-Dawley [Crl:CD(SD)], 30 mg/kg, t1/2, Day 28, 30 mg/kg bw, M): 1.42 ± 0.28 h
% MS (EIC) Peak Area ([2]; 10 min): 36.4%
% MS (EIC) Peak Area ([2]; 20 min): 1.93%
Micronucleus formation (in vivo), Result ([3]; 500, 624, 1352, 2000 mg/kg bw (oral)): neither clastogenic nor aneugenic; also recorded: Negative
well tolerated highest dose tested ([3]; preliminary dose range finding, oral, male and female mice): 2000 mg/kg bw
parent compound as % of the total peak area [4]: less than 1%
dose levels with visible precipitate in treatment medium ([5]; beginning of the treatment period): ≥ 322 µg/mL
dose with substantial toxicity (at least 50% reduction in mitotic index) ([5]; non-activated 20-h exposure): ≥ 263 µg/mL
dose with substantial toxicity (at least 50% reduction in mitotic index) ([5]; non-activated and S9-activated 4-h exposure): ≥ 789 µg/mL
